# Compound activity (PubChem BioAssay)
# N-glyco inh – blocks N-linked glycosylation in D54 reporter cells; reporter increase, % at 12.5 µM; AID 588692; 0.23% of 360,000 active; D54 ERlucT glycosylation luciferase reporter, 24 h; percent of 100 nM tunicamycin response;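 active = mean luciferase reporter signal, scaled so untreated is 0 and the glycosylation-blocking control 100, at or above a set limit in every replicate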;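 also: luciferase carries N-glycosylation sites so blocking glycosylation raises the light; 0% = median of neutral control wells and 100% = median of 100 nM tunicamycin wells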
# Vif inh – inhibitors of HIV Vif; HEK293T cells, Vif self-association by quenched fluorescence, imaging, 24 h; inhibition, % at 7.49 µM; 0.35% of 340,000 active; in the data active = inhibition above about 50%, passing the limit was not always enough
# MsrA inh – inhibits bovine methionine sulfoxide reductase A; 0.75% of 360,000 active; purified bovine MsrA, absorbance read-out; inhibition, % at 15.5 µM; in the data active = inhibition above about 4.5%;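 also: 0% = vehicle wells with enzyme and 100% = reference inhibitor wells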
# aDG glyco up – increases alpha dystroglycan glycosylation; Pro5-aDG cells, alpha-DG glycosylation AlphaScreen (IIH6); 0% Pro5, 100% B10-LARGE cell signal; activation, % at 10 µM; 0.22% of 360,000 active; AID 624168;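 active = activation of at least 8% versus controls, or a plate z-score of at least 8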;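 also: Pro5 are CHO cells carrying HIG-tagged alpha-DG that lacks glycosylation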
# UCH37 inh – human UCH37 deubiquitinating enzyme inhibition | AID 588478 | Q9Y5K5 | purified proteasome/UCH37, Ub-AMC cleavage fluorescence | inhibition, % (no concentration beside the values) | 0.33% of 330,000 active;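 active = mean inhibition over replicate wells above about 20%, limit read from the data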;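 also: 0% = compound-free wells with enzyme and 100% = wells lacking proteasome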
# Target sequence (Q9Y5K5 whole entry, looked up): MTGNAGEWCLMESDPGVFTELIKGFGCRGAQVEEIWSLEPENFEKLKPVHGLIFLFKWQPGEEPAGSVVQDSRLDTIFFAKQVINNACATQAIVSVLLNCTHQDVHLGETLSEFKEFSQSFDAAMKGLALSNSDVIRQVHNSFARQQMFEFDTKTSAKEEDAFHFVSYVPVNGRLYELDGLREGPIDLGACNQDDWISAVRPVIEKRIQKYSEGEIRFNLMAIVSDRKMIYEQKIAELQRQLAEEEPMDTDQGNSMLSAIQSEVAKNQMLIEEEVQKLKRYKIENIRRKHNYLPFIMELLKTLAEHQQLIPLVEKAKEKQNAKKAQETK
#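 system = Proteasome-associated human UCH37 deubiquitinase | amount = 0.15 nM proteasome as dispensed | medium = pH 7.4 Tris-HCl (50 mM) with ovalbumin, ATP-MgCl2, DTT | incubation = 30 min preincubation with enzyme, 25 min cleavage at room temperature | detection = AMC fluorescence 355/460 nm | read-out basis = percent inhibition | controls = no-proteasome and no-compound wells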
# MsrA act – activates bovine MsrA enzyme | activation, % at 10.6 µM | purified bovine MsrA, absorbance read-out | 0.3% of 360,000 active; in the data active = activation above about 7.5%;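 also: 0% = vehicle and 100% = reference activator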
# MsrA activ conf – confirmation of bovine methionine sulfoxide reductase A activators | 12% of 1,000 active | shares compounds with MsrA act | activation, % at 10.6 µM | purified bovine MsrA, absorbance read-out | AID 602270; in the data active = activation above about 4%;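 also: enzyme coupled to thioredoxin and thioredoxin reductase with NADPH; 0% = vehicle wells and 100% = reference activator wells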
# Active calls of the source: *; x = not tested or not shown. Most compounds without a hit are left out; they make up all but 1.9% or so of the library.
SMILES,N-glyco inh,Vif inh,MsrA inh,aDG glyco up,UCH37 inh,MsrA act,MsrA activ conf
Cc1cccc(C)c1NC(=O)COC(=O)C1CC1,1,27,0,0,-2,9.7*,-1
CCOC(=O)CNc1ncc(C(F)(F)F)cc1Cl,2,13,0,0,1,-2,x
CCc1cccc(NC(=O)c2cccc3c2C(=O)N(C2CCCCC2)C3)c1,-8,12,x,0,3,8.6*,-1
O=C(COc1ccccc1C(=O)NN=Cc1ccc(O)c(O)c1)NN=Cc1ccc(O)c(O)c1,x,x,x,x,2,x,x
O=C(Nc1ccc(S(=O)(=O)Nc2nccs2)cc1)C1CC(=O)N(c2ccc(Cl)cc2)C1 (stereo unspecified),0,35,0,0,4,-2,x
C=CCNc1oc(-c2ccc(Cl)cc2)nc1C#N,12,-4,1,0,4,-7,x
CC1CC(=NO)C(C)CN1 (stereo unspecified),x,x,x,x,0,x,x
COCCN(C)C(=O)CC1C(=O)NCCN1CC(c1ccccc1)c1ccccc1 (stereo unspecified),0,1,0,0,-2,11*,-3
O=C(/C=C/c1ccccc1)C1=C(O)C(=O)N(CCO)C1c1ccccc1[N+](=O)[O-] (stereo unspecified),5,-3,2,0,9,-2,x
CCN1C(=O)N(C)[C@@H](c2ccccc2)C(C(=O)OC)=C1C,0,5,0,0,x,9.3*,-4
